According to ChEMBL document CHEMBL4715736, “Identification of anticancer agents based on the thieno[2,3-b]pyridine and 1H-pyrazole molecular scaffolds” (2016):

Tests used:
Format in all cases: functional
Conditions in all cases: read-out: Activity
[1] = tested on: CCRF-CEM; assay: Growth inhibition of human CCRF-CEM cells assessed as cell growth at 0.01 uM incubated for 48 hrs by sulforhodamine B assay relative to control
Procedure, shortened: (§1)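 NCI Developmental Therapeutics Program NCI60 panel. Compounds that were active in the 10 µM one-dose screen went on to dose–response testing. Growth at each concentration is expressed relative to untreated control (100%). GI50 (concentration giving 50% of maximal inhibition of proliferation) and TGI (concentration giving total growth inhibition) were derived from the curves.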

[2] = tested on: MOLT-4; assay: Growth inhibition of human MOLT-4 cells assessed as cell growth at 0.01 uM incubated for 48 hrs by sulforhodamine B assay relative to control
[3] = tested on: NCI-H460; assay: Growth inhibition of human NCI-H460 cells assessed as cell growth at 0.01 uM incubated for 48 hrs by sulforhodamine B assay relative to control
[4] = tested on: HCC 2998; assay: Growth inhibition of human HCC 2998 cells assessed as cell growth at 0.01 uM incubated for 48 hrs by sulforhodamine B assay relative to control; procedure, shortened: as §1
[5] = tested on: Hs-578T; assay: Growth inhibition of human Hs-578T cells assessed as cell growth at 0.1 uM incubated for 48 hrs by sulforhodamine B assay relative to control
[6] = tested on: IGROV-1; assay: Growth inhibition of human IGROV-1 cells assessed as cell growth at 1 uM incubated for 48 hrs by sulforhodamine B assay relative to control
[7] = tested on: T47D; assay: Growth inhibition of human T47D cells assessed as cell growth at 1 uM incubated for 48 hrs by sulforhodamine B assay relative to control
[8] = tested on: HL-60(TB); assay: Growth inhibition of human HL-60(TB) cells assessed as cell growth at 10 uM incubated for 48 hrs by sulforhodamine B assay relative to control
Procedure, shortened: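 Screened by the NCI Developmental Therapeutics Program on its panel of 60 human tumour cell lines. Compounds were first tested at a single 10 µM dose, and compounds active there went to dose-response curves. Growth is expressed relative to untreated control (100%). GI50 (50% of maximal proliferation inhibition) and TGI (total growth inhibition) were derived from the dose-response data.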

[9] = tested on: K562; assay: Growth inhibition of human K562 cells assessed as cell growth at 10 uM incubated for 48 hrs by sulforhodamine B assay relative to control
Procedure, shortened: (§2)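 Submitted to the NCI Developmental Therapeutics Program for the NCI60 human tumour cell line panel. First screen at a single 10 µM concentration. Read-out is growth relative to untreated control cells set at 100%.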

[10] = tested on: MOLT-4; assay: Growth inhibition of human MOLT-4 cells assessed as cell growth at 10 uM incubated for 48 hrs by sulforhodamine B assay relative to control; procedure, shortened: as §2
[11] = tested on: SR; assay: Growth inhibition of human SR cells assessed as cell growth at 10 uM incubated for 48 hrs by sulforhodamine B assay relative to control
Procedure, shortened: (§3)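 Run by the NCI Developmental Therapeutics Program as part of its 60-line human tumour panel. Each compound tested at a single 10 µM dose. Growth expressed as % relative to untreated control cells (100%).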

[12] = tested on: NCI-H226; assay: Growth inhibition of human NCI-H226 cells assessed as cell growth at 10 uM incubated for 48 hrs by sulforhodamine B assay relative to control; procedure, shortened: as §2
[13] = tested on: NCI-H522; assay: Growth inhibition of human NCI-H522 cells assessed as cell growth at 10 uM incubated for 48 hrs by sulforhodamine B assay relative to control; procedure, shortened: as §2
[14] = tested on: HCT-15; assay: Growth inhibition of human HCT-15 cells assessed as cell growth at 10 uM incubated for 48 hrs by sulforhodamine B assay relative to control; procedure, shortened: as §2
[15] = tested on: HT-29; assay: Growth inhibition of human HT-29 cells assessed as cell growth at 10 uM incubated for 48 hrs by sulforhodamine B assay relative to control; procedure, shortened: as §2
[16] = tested on: SW-620; assay: Growth inhibition of human SW-620 cells assessed as cell growth at 10 uM incubated for 48 hrs by sulforhodamine B assay relative to control; procedure, shortened: as §3
[17] = tested on: SF-268; assay: Growth inhibition of human SF-268 cells assessed as cell growth at 10 uM incubated for 48 hrs by sulforhodamine B assay relative to control; procedure, shortened: as §3
[18] = tested on: SNB-75; assay: Growth inhibition of human SNB-75 cells assessed as cell growth at 10 uM incubated for 48 hrs by sulforhodamine B assay relative to control; procedure, shortened: as §3
[19] = tested on: MDA-MB-435; assay: Growth inhibition of human MDA-MB-435 cells assessed as cell growth at 10 uM incubated for 48 hrs by sulforhodamine B assay relative to control; procedure, shortened: as §2
[20] = tested on: SK-MEL-2; assay: Growth inhibition of human SK-MEL-2 cells assessed as cell growth at 10 uM incubated for 48 hrs by sulforhodamine B assay relative to control; procedure, shortened: as §3
[21] = tested on: NCI/ADR-RES; assay: Growth inhibition of human NCI/ADR-RES cells assessed as cell growth at 10 uM incubated for 48 hrs by sulforhodamine B assay relative to control; procedure, shortened: as §2
[22] = tested on: SK-OV-3; assay: Growth inhibition of human SK-OV-3 cells assessed as cell growth at 10 uM incubated for 48 hrs by sulforhodamine B assay relative to control; procedure, shortened: as §3
[23] = tested on: 786-0; assay: Growth inhibition of human 786-0 cells assessed as cell growth at 10 uM incubated for 48 hrs by sulforhodamine B assay relative to control; procedure, shortened: as §1
[24] = tested on: A498; assay: Growth inhibition of human A498 cells assessed as cell growth at 10 uM incubated for 48 hrs by sulforhodamine B assay relative to control; procedure, shortened: as §1
[25] = tested on: CAKI-1; assay: Growth inhibition of human CAKI-1 cells assessed as cell growth at 10 uM incubated for 48 hrs by sulforhodamine B assay relative to control; procedure, shortened: as §1
[26] = tested on: TK-10; assay: Growth inhibition of human TK-10 cells assessed as cell growth at 10 uM incubated for 48 hrs by sulforhodamine B assay relative to control; procedure, shortened: as §3
[27] = tested on: UO-31; assay: Growth inhibition of human UO-31 cells assessed as cell growth at 10 uM incubated for 48 hrs by sulforhodamine B assay relative to control; procedure, shortened: as §3
[28] = tested on: PC-3; assay: Growth inhibition of human PC-3 cells assessed as cell growth at 10 uM incubated for 48 hrs by sulforhodamine B assay relative to control; procedure, shortened: as §3
[29] = tested on: MDA-MB-231; assay: Growth inhibition of human MDA-MB-231 cells assessed as cell growth at 10 uM incubated for 48 hrs by sulforhodamine B assay relative to control; procedure, shortened: as §2
[30] = tested on: Hs-578T; assay: Growth inhibition of human Hs-578T cells assessed as cell growth at 10 uM incubated for 48 hrs by sulforhodamine B assay relative to control; procedure, shortened: as §2
[31] = tested on: BT-549; assay: Growth inhibition of human BT-549 cells assessed as cell growth at 10 uM incubated for 48 hrs by sulforhodamine B assay relative to control
Procedure, shortened: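 NCI Developmental Therapeutics Program NCI60 human tumour cell line panel, one-dose primary screen with every compound at 10 µM. Growth is expressed as % of untreated control cells (100%).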

[32] = tested on: SW-620; assay: Growth inhibition of human SW-620 cells assessed as cell growth at 100 uM incubated for 48 hrs by sulforhodamine B assay relative to control
[33] = tested on: MDA-MB-468; assay: Growth inhibition of human MDA-MB-468 cells assessed as cell growth at 100 uM incubated for 48 hrs by sulforhodamine B assay relative to control

## CN1CCc2nc3sc(C(N)=O)c(N)c3c(-c3cccs3)c2C1
[1]
  growth at 0.01 µM: 103%
[2]
  growth at 0.01 µM: 99%
[3]
  growth at 0.01 µM: 109%
[4]
  growth at 0.01 µM: 94%
[5]
  growth at 0.1 µM: 92%
[6]
  growth at 1 µM: 129%
[7]
  growth at 1 µM: 84%
[8]
  growth at 10 µM: -18%
[9]
  growth at 10 µM: 30%
[10]
  growth at 10 µM: 9%
[11]
  growth at 10 µM: -11%
[12]
  growth at 10 µM: 11%
[13]
  growth at 10 µM: 9%
[14]
  growth at 10 µM: 10%
[15]
  growth at 10 µM: 7%
[16]
  growth at 10 µM: 7%
[17]
  growth at 10 µM: 10%
[18]
  growth at 10 µM: -10%
[19]
  growth at 10 µM: 10%
[20]
  growth at 10 µM: -28%
[21]
  growth at 10 µM: 19%
[22]
  growth at 10 µM: 15%
[23]
  growth at 10 µM: 19%
[24]
  growth at 10 µM: -15%
[25]
  growth at 10 µM: 11%
[26]
  growth at 10 µM: 1%
[27]
  growth at 10 µM: 11%
[28]
  growth at 10 µM: 21%
[29]
  growth at 10 µM: 28%
[30]
  growth at 10 µM: 6%
[31]
  growth at 10 µM: 10%
[32]
  growth at 100 µM: 3%
[33]
  growth at 100 µM: -59%

## CCc1ccccc1NC(=O)c1sc2nc3c(cc2c1N)C(=O)CCC3
[1]
  growth at 0.01 µM: 96%
[2]
  growth at 0.01 µM: 102%
[3]
  growth at 0.01 µM: 100%
[4]
  growth at 0.01 µM: 100%
[5]
  growth at 0.1 µM: 80%
[6]
  growth at 1 µM: 62%
[7]
  growth at 1 µM: 20%
[8]
  growth at 10 µM: -10.3%
[9]
  growth at 10 µM: 11%
[10]
  growth at 10 µM: 24.4%
[11]
  growth at 10 µM: 9.38%
[12]
  growth at 10 µM: 64%
[13]
  growth at 10 µM: -11.6%
[14]
  growth at 10 µM: 29%
[15]
  growth at 10 µM: 6%
[16]
  growth at 10 µM: 24%
[17]
  growth at 10 µM: 40.4%
[18]
  growth at 10 µM: -15.4%
[19]
  growth at 10 µM: -56.6%
[20]
  growth at 10 µM: 19.9%
[21]
  growth at 10 µM: 5%
[22]
  growth at 10 µM: 30%
[23]
  growth at 10 µM: 35.1%
[24]
  growth at 10 µM: -9.7%
[25]
  growth at 10 µM: 29.9%
[26]
  growth at 10 µM: 54.7%
[27]
  growth at 10 µM: 44.5%
[29]
  growth at 10 µM: 36%
[30]
  growth at 10 µM: 22.6%
[31]
  growth at 10 µM: 48%
[32]
  growth at 100 µM: 12%
[33]
  growth at 100 µM: -8%
